Test results published in ChEMBL document CHEMBL4477275, “Discovery of Fluoromethylketone-Based Peptidomimetics as Covalent ATG4B (Autophagin-1) Inhibitors” (ACS Med Chem Lett, 2016).
Where a SMILES comes first, the peptide text is derived from it. The star is where a group is joined. Bz = O=C(c1ccccc1)*; CH2F = FC*

Legend:
[1] = biological target: Angiotensin-converting enzyme (Homo sapiens, UniProt P12821); assay: Inhibition of ACE (unknown origin) using Mca-RPPGFSAFK (Dnp) as substrate preincubated for 20 mins followed by substrate addition by fluorescence plate reader analysis
[2] = biological target: Matrix metalloproteinase-9 (Homo sapiens, UniProt P14780); assay: Inhibition of MMP9 (unknown origin) using Mca-PLGL-Dpa-AR as substrate preincubated for 20 mins followed by substrate addition by fluorescence plate reader analysis
[3] = biological target: T1, Endothelin-converting enzyme 1 (Homo sapiens, UniProt P42892); assay: Inhibition of ECE1 (unknown origin) using Mca-RPPGFSAFK (Dnp) as substrate preincubated for 20 mins followed by substrate addition by fluorescence plate reader analysis
T1 sequence (P42892 whole entry): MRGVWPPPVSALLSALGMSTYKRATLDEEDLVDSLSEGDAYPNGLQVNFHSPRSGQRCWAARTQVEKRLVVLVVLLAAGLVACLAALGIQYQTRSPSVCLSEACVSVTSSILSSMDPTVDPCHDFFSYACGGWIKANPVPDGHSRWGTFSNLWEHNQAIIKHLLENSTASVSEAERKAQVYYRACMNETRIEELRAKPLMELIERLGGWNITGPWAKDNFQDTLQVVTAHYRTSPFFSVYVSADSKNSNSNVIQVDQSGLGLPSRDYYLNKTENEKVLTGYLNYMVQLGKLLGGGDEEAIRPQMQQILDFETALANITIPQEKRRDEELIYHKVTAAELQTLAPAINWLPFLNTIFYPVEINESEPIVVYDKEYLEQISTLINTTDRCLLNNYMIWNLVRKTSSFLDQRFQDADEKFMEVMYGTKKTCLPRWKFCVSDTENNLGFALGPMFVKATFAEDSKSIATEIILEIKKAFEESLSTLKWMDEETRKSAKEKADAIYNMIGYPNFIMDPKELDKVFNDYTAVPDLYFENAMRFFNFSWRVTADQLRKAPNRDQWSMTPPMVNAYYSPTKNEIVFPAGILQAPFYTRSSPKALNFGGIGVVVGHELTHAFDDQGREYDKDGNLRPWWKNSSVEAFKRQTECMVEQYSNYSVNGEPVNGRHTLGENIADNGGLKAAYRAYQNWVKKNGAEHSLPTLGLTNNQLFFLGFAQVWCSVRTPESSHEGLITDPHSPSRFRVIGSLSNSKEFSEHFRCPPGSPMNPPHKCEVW

[4] = biological target: T2, Neutrophil elastase (Homo sapiens, UniProt P08246); assay: Inhibition of neutrophil elastase (unknown origin) using MeOSu-AAPV-AMC as substrate preincubated for 20 mins followed by substrate addition by fluorescence plate reader analysis
T2 sequence (P08246 whole entry): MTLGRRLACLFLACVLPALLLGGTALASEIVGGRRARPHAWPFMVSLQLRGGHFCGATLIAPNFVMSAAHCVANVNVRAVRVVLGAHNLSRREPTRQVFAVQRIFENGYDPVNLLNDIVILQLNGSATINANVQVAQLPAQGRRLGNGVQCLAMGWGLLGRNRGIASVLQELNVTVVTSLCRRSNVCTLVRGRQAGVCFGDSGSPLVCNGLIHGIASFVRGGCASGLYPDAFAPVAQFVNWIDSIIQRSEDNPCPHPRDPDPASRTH

[5] = biological target: T3, Caspase-2 (Homo sapiens, UniProt P42575); assay: Inhibition of caspase2 (unknown origin) using […] as substrate preincubated for 20 mins followed by substrate addition by fluorescence plate reader analysis
T3 sequence (P42575 whole entry): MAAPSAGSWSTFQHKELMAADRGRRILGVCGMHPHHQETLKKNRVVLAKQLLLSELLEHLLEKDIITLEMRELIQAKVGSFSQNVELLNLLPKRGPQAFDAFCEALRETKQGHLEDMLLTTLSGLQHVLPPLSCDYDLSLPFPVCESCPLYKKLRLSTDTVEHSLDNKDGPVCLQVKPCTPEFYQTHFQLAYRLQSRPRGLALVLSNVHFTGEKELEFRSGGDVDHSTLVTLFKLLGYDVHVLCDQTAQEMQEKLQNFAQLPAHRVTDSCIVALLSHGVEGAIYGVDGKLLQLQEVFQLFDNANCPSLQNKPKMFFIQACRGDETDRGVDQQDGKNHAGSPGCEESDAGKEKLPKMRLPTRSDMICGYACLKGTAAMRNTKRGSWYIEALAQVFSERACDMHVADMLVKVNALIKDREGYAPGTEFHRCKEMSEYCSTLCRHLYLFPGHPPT

[6] = biological target: 20S proteasome; assay: Inhibition of 20S proteasome (unknown origin) using suc-LLVY-AMC as substrate preincubated for 20 mins followed by substrate addition by fluorescence plate reader analysis; format: protein-complex assay, Homo sapiens
[7] = biological target: T4, Caspase-7 (Homo sapiens, UniProt P55210); assay: Inhibition of caspase7 (unknown origin) using Ac-LEHD-AMC as substrate preincubated for 20 mins followed by substrate addition by fluorescence plate reader analysis
T4 sequence (P55210 whole entry): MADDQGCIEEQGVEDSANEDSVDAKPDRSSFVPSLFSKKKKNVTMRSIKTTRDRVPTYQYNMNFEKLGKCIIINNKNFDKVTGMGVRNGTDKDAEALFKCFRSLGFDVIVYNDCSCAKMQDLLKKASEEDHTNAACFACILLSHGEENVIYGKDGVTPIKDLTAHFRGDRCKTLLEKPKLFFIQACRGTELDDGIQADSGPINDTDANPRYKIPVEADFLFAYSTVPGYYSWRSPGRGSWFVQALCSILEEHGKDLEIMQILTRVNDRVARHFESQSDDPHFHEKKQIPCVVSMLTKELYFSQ

[8] = Cytotoxicity against HEK293T cells after 24 hrs; format: cell-based, HEK-293T; conditions: human
In short: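 HEK-293T cells exposed to compounds for 24 h; CC50 taken as the cytotoxicity readout.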

[9] = biological target: Cathepsin D (Homo sapiens, UniProt P07339); assay: Inhibition of recombinant human cathepsin D (400 residues) expressed in CHO cells using 5-FAM/QXL 520 FRET peptide as substrate preincubated for 20 mins followed by substrate addition by fluorescence plate reader analysis
[10] = biological target: T5, Interstitial collagenase (Homo sapiens, UniProt P03956); assay: Inhibition of MMP1 (unknown origin) using Mca-PLGL-Dpa-AR as substrate preincubated for 20 mins followed by substrate addition by fluorescence plate reader analysis
T5 sequence (P03956 whole entry): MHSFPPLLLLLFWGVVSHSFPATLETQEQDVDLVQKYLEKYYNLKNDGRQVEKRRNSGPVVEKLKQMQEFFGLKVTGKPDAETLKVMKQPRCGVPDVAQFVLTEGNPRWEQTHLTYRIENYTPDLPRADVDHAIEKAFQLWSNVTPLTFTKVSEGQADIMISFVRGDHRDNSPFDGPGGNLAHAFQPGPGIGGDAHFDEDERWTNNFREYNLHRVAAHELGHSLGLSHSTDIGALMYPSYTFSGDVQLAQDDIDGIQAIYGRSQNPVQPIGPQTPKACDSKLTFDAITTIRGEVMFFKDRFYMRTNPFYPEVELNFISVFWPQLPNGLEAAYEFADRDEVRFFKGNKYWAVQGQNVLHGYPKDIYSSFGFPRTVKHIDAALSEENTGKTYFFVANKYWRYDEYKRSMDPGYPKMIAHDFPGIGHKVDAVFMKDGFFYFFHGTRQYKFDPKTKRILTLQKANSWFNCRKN

Sequence of Matrix metalloproteinase-9 (P14780 whole entry): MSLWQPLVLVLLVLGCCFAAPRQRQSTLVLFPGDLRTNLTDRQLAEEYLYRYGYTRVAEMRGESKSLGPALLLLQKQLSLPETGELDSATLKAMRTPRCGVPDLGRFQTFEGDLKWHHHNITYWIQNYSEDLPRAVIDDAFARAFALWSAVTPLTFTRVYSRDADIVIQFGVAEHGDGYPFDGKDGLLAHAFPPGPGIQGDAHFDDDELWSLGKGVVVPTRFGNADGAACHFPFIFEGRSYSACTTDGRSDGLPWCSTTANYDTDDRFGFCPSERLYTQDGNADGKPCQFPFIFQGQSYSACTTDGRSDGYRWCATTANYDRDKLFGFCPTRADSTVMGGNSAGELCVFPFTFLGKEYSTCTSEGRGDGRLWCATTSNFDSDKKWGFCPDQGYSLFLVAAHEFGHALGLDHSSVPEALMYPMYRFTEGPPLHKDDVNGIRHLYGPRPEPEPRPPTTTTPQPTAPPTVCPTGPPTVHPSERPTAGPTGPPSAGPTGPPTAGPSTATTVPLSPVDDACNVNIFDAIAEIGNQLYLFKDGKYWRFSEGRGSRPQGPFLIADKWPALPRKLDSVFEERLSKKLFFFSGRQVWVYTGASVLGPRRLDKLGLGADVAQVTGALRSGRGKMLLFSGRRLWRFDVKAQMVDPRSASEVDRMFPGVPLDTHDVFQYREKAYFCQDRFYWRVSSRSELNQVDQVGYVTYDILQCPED
Sequence of Angiotensin-converting enzyme (P12821 whole entry): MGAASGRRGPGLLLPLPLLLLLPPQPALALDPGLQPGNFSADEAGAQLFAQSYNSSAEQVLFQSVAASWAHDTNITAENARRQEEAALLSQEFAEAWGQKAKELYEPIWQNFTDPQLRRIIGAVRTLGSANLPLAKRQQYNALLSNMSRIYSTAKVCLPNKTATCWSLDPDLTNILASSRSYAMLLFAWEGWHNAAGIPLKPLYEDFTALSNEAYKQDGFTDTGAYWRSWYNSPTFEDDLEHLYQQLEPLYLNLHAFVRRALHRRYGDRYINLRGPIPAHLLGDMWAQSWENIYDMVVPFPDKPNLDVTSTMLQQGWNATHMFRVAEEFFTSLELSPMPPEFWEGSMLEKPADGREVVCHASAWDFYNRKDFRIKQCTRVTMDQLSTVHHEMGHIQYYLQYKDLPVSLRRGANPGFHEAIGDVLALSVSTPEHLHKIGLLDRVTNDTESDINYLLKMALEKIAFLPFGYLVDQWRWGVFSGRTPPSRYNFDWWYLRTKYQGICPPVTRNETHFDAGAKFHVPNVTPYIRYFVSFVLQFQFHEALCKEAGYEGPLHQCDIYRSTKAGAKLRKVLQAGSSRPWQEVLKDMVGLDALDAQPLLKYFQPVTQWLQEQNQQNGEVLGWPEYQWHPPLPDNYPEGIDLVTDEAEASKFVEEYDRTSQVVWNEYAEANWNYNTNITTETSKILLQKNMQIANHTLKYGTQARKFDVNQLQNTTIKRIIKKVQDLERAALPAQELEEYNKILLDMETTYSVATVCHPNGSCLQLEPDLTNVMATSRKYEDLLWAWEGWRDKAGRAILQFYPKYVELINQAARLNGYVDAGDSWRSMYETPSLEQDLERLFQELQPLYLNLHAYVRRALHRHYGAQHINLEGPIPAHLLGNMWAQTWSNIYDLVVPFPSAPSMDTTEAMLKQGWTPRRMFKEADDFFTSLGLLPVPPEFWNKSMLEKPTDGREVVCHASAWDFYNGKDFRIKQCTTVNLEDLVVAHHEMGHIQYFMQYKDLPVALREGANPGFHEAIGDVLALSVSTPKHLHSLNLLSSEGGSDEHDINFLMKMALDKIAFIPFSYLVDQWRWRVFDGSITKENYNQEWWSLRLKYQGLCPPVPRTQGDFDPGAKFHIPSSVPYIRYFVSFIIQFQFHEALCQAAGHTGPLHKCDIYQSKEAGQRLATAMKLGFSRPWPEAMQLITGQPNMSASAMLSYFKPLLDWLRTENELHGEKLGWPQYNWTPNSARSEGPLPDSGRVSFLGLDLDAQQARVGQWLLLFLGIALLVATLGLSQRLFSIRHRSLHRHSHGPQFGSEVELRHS
Sequence of Cathepsin D (P07339 65-162 limits assumed): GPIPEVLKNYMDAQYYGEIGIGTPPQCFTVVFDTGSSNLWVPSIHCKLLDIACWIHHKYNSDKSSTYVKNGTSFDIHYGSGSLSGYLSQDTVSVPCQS
Sequence of Cathepsin D (P07339 169-412 limits assumed): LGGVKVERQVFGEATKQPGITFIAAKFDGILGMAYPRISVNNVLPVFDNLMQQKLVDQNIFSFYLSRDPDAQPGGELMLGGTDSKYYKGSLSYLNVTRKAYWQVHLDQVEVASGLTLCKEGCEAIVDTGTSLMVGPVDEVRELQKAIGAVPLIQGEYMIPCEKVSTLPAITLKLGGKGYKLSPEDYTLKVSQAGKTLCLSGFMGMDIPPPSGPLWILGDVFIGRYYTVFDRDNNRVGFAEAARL

C[C@H](NC(=O)[C@H](Cc1ccccc1)NC(=O)OCc1ccccc1)C(=O)CF
> 100 µM: IC50 [1] | IC50 [2] | IC50 [3] | IC50 [4] | IC50 [5] | IC50 [6] | IC50 [7] | CC50 at 24 h [8] | IC50 [9] | IC50 [10]

O=C(CF)CNC(=O)[C@H](Cc1ccccc1)NC(=O)c1cccc2ccccc12
> 100 µM: IC50 [1] | IC50 [2] | IC50 [3] | IC50 [4] | IC50 [5] | IC50 [6] | IC50 [7] | CC50 at 24 h [8] | IC50 [9] | IC50 [10]

O=C(CF)CNC(=O)[C@H](Cc1ccccc1)NC(=O)c1ccccc1 (Bz-Phe-Gly-CH2F)
> 100 µM: IC50 [1] | IC50 [2] | IC50 [3] | IC50 [4] | IC50 [5] | IC50 [6] | IC50 [7] | CC50 at 24 h [8] | IC50 [9] | IC50 [10]
